# Experimental data: publication PMC6500982 (Cancer Science, 2019)
# Experiment: Safety and tolerability
# Type: in vivo, human
# How it was run: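 Patients (enrolled January 2015–February 2016) received oral test compound in four cohorts: 160, 320 or 480 mg QD, or 300 mg BID. Dosing continued until progression, unacceptable AEs or consent withdrawal. AEs were graded by CTCAE v4.0, alongside laboratory tests, vital signs and ECGs. The safety population was all patients receiving ≥1 dose.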
compound,measurement,setting,value
CC#CC(=O)N1CC[C@@H](n2c(=O)n(-c3ccc(Oc4ccccc4)cc3)c3c(N)ncnc32)C1 [tirabrutinib],"All AEs, Any grade",160 mg QD N = 3,3 (100.0) n (%)
same,"All AEs, Grade ≥3",160 mg QD N = 3,1 (33.3) n (%)
same,"Anemia, Any grade",160 mg QD N = 3,0 n (%)
same,"Anemia, Grade ≥3",160 mg QD N = 3,0 n (%)
same,"Arthralgia, Any grade",160 mg QD N = 3,1 (33.3) n (%)
same,"Arthralgia, Grade ≥3",160 mg QD N = 3,0 n (%)
same,"Aspartate aminotransferase increased, Any grade",160 mg QD N = 3,0 n (%)
same,"Aspartate aminotransferase increased, Grade ≥3",160 mg QD N = 3,0 n (%)
same,"Constipation, Any grade",160 mg QD N = 3,0 n (%)
same,"Constipation, Grade ≥3",160 mg QD N = 3,0 n (%)
same,"Cystitis, Any grade",160 mg QD N = 3,0 n (%)
same,"Cystitis, Grade ≥3",160 mg QD N = 3,0 n (%)
same,"Diarrhea, Any grade",160 mg QD N = 3,0 n (%)
same,"Diarrhea, Grade ≥3",160 mg QD N = 3,0 n (%)
same,"Dysgeusia, Any grade",160 mg QD N = 3,0 n (%)
same,"Dysgeusia, Grade ≥3",160 mg QD N = 3,0 n (%)
same,"Gamma‐glutamyltransferase increased, Any grade",160 mg QD N = 3,0 n (%)
same,"Gamma‐glutamyltransferase increased, Grade ≥3",160 mg QD N = 3,0 n (%)
same,"Headache, Any grade",160 mg QD N = 3,1 (33.3) n (%)
same,"Headache, Grade ≥3",160 mg QD N = 3,0 n (%)
same,"Hypokalemia, Any grade",160 mg QD N = 3,0 n (%)
same,"Hypokalemia, Grade ≥3",160 mg QD N = 3,0 n (%)
same,"Hypophosphatemia, Any grade",160 mg QD N = 3,0 n (%)
same,"Hypophosphatemia, Grade ≥3",160 mg QD N = 3,0 n (%)
same,"Insomnia, Any grade",160 mg QD N = 3,0 n (%)
same,"Insomnia, Grade ≥3",160 mg QD N = 3,0 n (%)
same,"Leukopenia, Any grade",160 mg QD N = 3,0 n (%)
same,"Leukopenia, Grade ≥3",160 mg QD N = 3,0 n (%)
same,"Lymphopenia, Any grade",160 mg QD N = 3,0 n (%)
same,"Lymphopenia, Grade ≥3",160 mg QD N = 3,0 n (%)
same,"Malaise, Any grade",160 mg QD N = 3,2 (66.7) n (%)
same,"Malaise, Grade ≥3",160 mg QD N = 3,0 n (%)
same,"Myalgia, Any grade",160 mg QD N = 3,2 (66.7) n (%)
same,"Myalgia, Grade ≥3",160 mg QD N = 3,0 n (%)
same,"Nasopharyngitis, Any grade",160 mg QD N = 3,1 (33.3) n (%)
same,"Nasopharyngitis, Grade ≥3",160 mg QD N = 3,0 n (%)
same,"Nausea, Any grade",160 mg QD N = 3,0 n (%)
same,"Nausea, Grade ≥3",160 mg QD N = 3,0 n (%)
same,"Neutropenia, Any grade",160 mg QD N = 3,1 (33.3) n (%)
same,"Neutropenia, Grade ≥3",160 mg QD N = 3,1 (33.3) n (%)
same,"Pharyngitis, Any grade",160 mg QD N = 3,1 (33.3) n (%)
same,"Pharyngitis, Grade ≥3",160 mg QD N = 3,0 n (%)
same,"Pyrexia, Any grade",160 mg QD N = 3,0 n (%)
same,"Pyrexia, Grade ≥3",160 mg QD N = 3,0 n (%)
same,"Rash, Any grade",160 mg QD N = 3,1 (33.3) n (%)
same,"Rash, Grade ≥3",160 mg QD N = 3,0 n (%)
same,"Thrombocytopenia, Any grade",160 mg QD N = 3,0 n (%)
same,"Thrombocytopenia, Grade ≥3",160 mg QD N = 3,0 n (%)
same,"Upper respiratory tract inflammation, Any grade",160 mg QD N = 3,1 (33.3) n (%)
same,"Upper respiratory tract inflammation, Grade ≥3",160 mg QD N = 3,0 n (%)
same,"Vomiting, Any grade",160 mg QD N = 3,0 n (%)
same,"Vomiting, Grade ≥3",160 mg QD N = 3,0 n (%)
same,"All AEs, Any grade",300 mg BID N = 7,7 (100.0) n (%)
same,"All AEs, Grade ≥3",300 mg BID N = 7,3 (42.9) n (%)
same,"Anemia, Any grade",300 mg BID N = 7,1 (14.3) n (%)
same,"Anemia, Grade ≥3",300 mg BID N = 7,1 (14.3) n (%)
same,"Arthralgia, Any grade",300 mg BID N = 7,1 (14.3) n (%)
same,"Arthralgia, Grade ≥3",300 mg BID N = 7,0 n (%)
same,"Aspartate aminotransferase increased, Any grade",300 mg BID N = 7,1 (14.3) n (%)
same,"Aspartate aminotransferase increased, Grade ≥3",300 mg BID N = 7,0 n (%)
same,"Constipation, Any grade",300 mg BID N = 7,1 (14.3) n (%)
same,"Constipation, Grade ≥3",300 mg BID N = 7,0 n (%)
same,"Cystitis, Any grade",300 mg BID N = 7,1 (14.3) n (%)
same,"Cystitis, Grade ≥3",300 mg BID N = 7,0 n (%)
same,"Diarrhea, Any grade",300 mg BID N = 7,2 (28.6) n (%)
same,"Diarrhea, Grade ≥3",300 mg BID N = 7,0 n (%)
same,"Dysgeusia, Any grade",300 mg BID N = 7,1 (14.3) n (%)
same,"Dysgeusia, Grade ≥3",300 mg BID N = 7,0 n (%)
same,"Gamma‐glutamyltransferase increased, Any grade",300 mg BID N = 7,1 (14.3) n (%)
same,"Gamma‐glutamyltransferase increased, Grade ≥3",300 mg BID N = 7,0 n (%)
same,"Headache, Any grade",300 mg BID N = 7,1 (14.3) n (%)
same,"Headache, Grade ≥3",300 mg BID N = 7,0 n (%)
same,"Hypokalemia, Any grade",300 mg BID N = 7,0 n (%)
same,"Hypokalemia, Grade ≥3",300 mg BID N = 7,0 n (%)
same,"Hypophosphatemia, Any grade",300 mg BID N = 7,0 n (%)
same,"Hypophosphatemia, Grade ≥3",300 mg BID N = 7,0 n (%)
same,"Insomnia, Any grade",300 mg BID N = 7,3 (42.9) n (%)
same,"Insomnia, Grade ≥3",300 mg BID N = 7,0 n (%)
same,"Leukopenia, Any grade",300 mg BID N = 7,0 n (%)
same,"Leukopenia, Grade ≥3",300 mg BID N = 7,0 n (%)
same,"Lymphopenia, Any grade",300 mg BID N = 7,0 n (%)
same,"Lymphopenia, Grade ≥3",300 mg BID N = 7,0 n (%)
same,"Malaise, Any grade",300 mg BID N = 7,0 n (%)
same,"Malaise, Grade ≥3",300 mg BID N = 7,0 n (%)
same,"Myalgia, Any grade",300 mg BID N = 7,0 n (%)
same,"Myalgia, Grade ≥3",300 mg BID N = 7,0 n (%)
same,"Nasopharyngitis, Any grade",300 mg BID N = 7,1 (14.3) n (%)
same,"Nasopharyngitis, Grade ≥3",300 mg BID N = 7,0 n (%)
same,"Nausea, Any grade",300 mg BID N = 7,2 (28.6) n (%)
same,"Nausea, Grade ≥3",300 mg BID N = 7,0 n (%)
same,"Neutropenia, Any grade",300 mg BID N = 7,0 n (%)
same,"Neutropenia, Grade ≥3",300 mg BID N = 7,0 n (%)
same,"Pharyngitis, Any grade",300 mg BID N = 7,1 (14.3) n (%)
same,"Pharyngitis, Grade ≥3",300 mg BID N = 7,0 n (%)
same,"Pyrexia, Any grade",300 mg BID N = 7,2 (28.6) n (%)
same,"Pyrexia, Grade ≥3",300 mg BID N = 7,0 n (%)
same,"Rash, Any grade",300 mg BID N = 7,1 (14.3) n (%)
same,"Rash, Grade ≥3",300 mg BID N = 7,0 n (%)
same,"Thrombocytopenia, Any grade",300 mg BID N = 7,0 n (%)
same,"Thrombocytopenia, Grade ≥3",300 mg BID N = 7,0 n (%)
same,"Upper respiratory tract inflammation, Any grade",300 mg BID N = 7,0 n (%)
same,"Upper respiratory tract inflammation, Grade ≥3",300 mg BID N = 7,0 n (%)
same,"Vomiting, Any grade",300 mg BID N = 7,2 (28.6) n (%)
same,"Vomiting, Grade ≥3",300 mg BID N = 7,0 n (%)
same,"All AEs, Any grade",320 mg QD N = 3,3 (100.0) n (%)
same,"All AEs, Grade ≥3",320 mg QD N = 3,2 (66.7) n (%)
same,"Anemia, Any grade",320 mg QD N = 3,0 n (%)
same,"Anemia, Grade ≥3",320 mg QD N = 3,0 n (%)
same,"Arthralgia, Any grade",320 mg QD N = 3,1 (33.3) n (%)
same,"Arthralgia, Grade ≥3",320 mg QD N = 3,0 n (%)
same,"Aspartate aminotransferase increased, Any grade",320 mg QD N = 3,0 n (%)
same,"Aspartate aminotransferase increased, Grade ≥3",320 mg QD N = 3,0 n (%)
same,"Constipation, Any grade",320 mg QD N = 3,1 (33.3) n (%)
same,"Constipation, Grade ≥3",320 mg QD N = 3,0 n (%)
same,"Cystitis, Any grade",320 mg QD N = 3,1 (33.3) n (%)
same,"Cystitis, Grade ≥3",320 mg QD N = 3,0 n (%)
same,"Diarrhea, Any grade",320 mg QD N = 3,1 (33.3) n (%)
same,"Diarrhea, Grade ≥3",320 mg QD N = 3,0 n (%)
same,"Dysgeusia, Any grade",320 mg QD N = 3,0 n (%)
same,"Dysgeusia, Grade ≥3",320 mg QD N = 3,0 n (%)
same,"Gamma‐glutamyltransferase increased, Any grade",320 mg QD N = 3,1 (33.3) n (%)
same,"Gamma‐glutamyltransferase increased, Grade ≥3",320 mg QD N = 3,0 n (%)
same,"Headache, Any grade",320 mg QD N = 3,0 n (%)
same,"Headache, Grade ≥3",320 mg QD N = 3,0 n (%)
same,"Hypokalemia, Any grade",320 mg QD N = 3,0 n (%)
same,"Hypokalemia, Grade ≥3",320 mg QD N = 3,0 n (%)
same,"Hypophosphatemia, Any grade",320 mg QD N = 3,0 n (%)
same,"Hypophosphatemia, Grade ≥3",320 mg QD N = 3,0 n (%)
same,"Insomnia, Any grade",320 mg QD N = 3,0 n (%)
same,"Insomnia, Grade ≥3",320 mg QD N = 3,0 n (%)
same,"Leukopenia, Any grade",320 mg QD N = 3,2 (66.7) n (%)
same,"Leukopenia, Grade ≥3",320 mg QD N = 3,2 (66.7) n (%)
same,"Lymphopenia, Any grade",320 mg QD N = 3,1 (33.3) n (%)
same,"Lymphopenia, Grade ≥3",320 mg QD N = 3,1 (33.3) n (%)
same,"Malaise, Any grade",320 mg QD N = 3,0 n (%)
same,"Malaise, Grade ≥3",320 mg QD N = 3,0 n (%)
